Assay results published in ChEMBL document CHEMBL4732226, “Discovery of a potent G-protein-coupled receptor 119 agonist for the treatment of type 2 diabetes” (Bioorg Med Chem, 2021).
pEC50: −log10 of the molar value.

Legend:
[1] = molecular target: T1, Glucose-dependent insulinotropic receptor (Homo sapiens, UniProt Q8TDV5); test: Agonist activity at human GPR119 stably transfected in CHO-K1 cells assessed as increase in cAMP stimulation after 1 hr by enzyme immunoassay; assay type: functional, cell-based; conditions: for EC50: cho-k1; for pEC50: read-out: EC50
T1 sequence (Q8TDV5 whole entry): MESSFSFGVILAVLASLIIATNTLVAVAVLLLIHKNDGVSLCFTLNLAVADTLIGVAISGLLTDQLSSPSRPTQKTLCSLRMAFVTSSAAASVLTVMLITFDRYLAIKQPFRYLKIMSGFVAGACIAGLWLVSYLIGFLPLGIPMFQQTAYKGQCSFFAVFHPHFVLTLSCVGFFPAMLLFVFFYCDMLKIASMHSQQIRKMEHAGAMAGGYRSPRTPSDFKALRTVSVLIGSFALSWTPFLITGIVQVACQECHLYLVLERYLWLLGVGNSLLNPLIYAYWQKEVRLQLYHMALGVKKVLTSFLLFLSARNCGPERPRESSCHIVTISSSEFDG

[2] = molecular target: T2, Glucose-dependent insulinotropic receptor (Homo sapiens) (UniProt Q8TDV5); test: Agonist activity at human GPR119 stably transfected in CHO-K1 cells assessed as increase in cAMP stimulation after 1 hr by enzyme immunoassay relative to AR231453; assay type: functional, cell-based
T2 sequence (whole entry): T1 sequence (Q8TDV5 whole entry)

Mus musculus = test: Antidiabetic activity in glucose-stimulated […] mouse assessed as reduction in blood glucose level at 50 mg/kg, po pretreated for 30 mins followed by glucose-stimulation and measured up to 120 mins by OGTT method relative to control; assay type: functional; design: scale not given: the % may be the effect or the level left; conditions: 0.5 h
Summary of the method: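 C57 mice aged 6–8 weeks were grouped by non-fasting glucose and fasted overnight. Single oral dose of 50 mg/kg; 30 min later basal bleed and oral glucose 3 g/kg. Serum glucose taken at 20, 40, 60 and 120 min. Change in glucose AUC calculated.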

[3] = Half life in Sprague-Dawley rat at 25 mg/kg, po up to 24 hrs; assay type: ADME, organism-based; conditions: in vivo
Summary of the method: (§1)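 Male SD rats fasted overnight, water ad libitum, fed 4 h after dosing. Single oral gavage of 25 mg/kg as a homogeneous suspension in 0.5% Tween 80 in 0.5% Na-CMC. Blood drawn into Na-heparin tubes at 0.25, 0.5, 1, 2, 4, 6, 8 and 24 h; plasma stored at -70°C. Parameters by non-compartmental analysis, with C0 taken as zero and BLQ samples set to zero.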

[4] = Tmax in Sprague-Dawley rat at 25 mg/kg, po up to 24 hrs; assay type: ADME, organism-based; conditions: in vivo; summary of the method: as §1
[5] = AUC(0 to infinity) in Sprague-Dawley rat at 25 mg/kg, po up to 24 hrs; assay type: ADME, organism-based; design: route oral, dose 25 mg/kg, time <=24; conditions: in vivo; summary of the method: as §1
[6] = AUC(0 to t) in Sprague-Dawley rat at 25 mg/kg, po up to 24 hrs; assay type: ADME, organism-based; design: route oral, dose 25 mg/kg, time <=24; conditions: in vivo; summary of the method: as §1
[7] = Elimination rate constant in Sprague-Dawley rat at 25 mg/kg, po up to 24 hrs; assay type: ADME, organism-based; conditions: in vivo; summary of the method: as §1
[8] = Cmax in Sprague-Dawley rat at 25 mg/kg, po up to 24 hrs; assay type: ADME, organism-based; design: route oral, dose 25 mg/kg, time <=24; conditions: in vivo; summary of the method: as §1

SMILES	pEC50 [1]	Emax ([2]; filed as agonist) [%]	further results
COC(=O)N1CCC(Oc2cc(Oc3ccc(/C=C4\SC(=O)NC4=O)cc3)ncn2)CC1	–	–	EC50 [1]: Not Active
CCOC(=O)N1CCC(Oc2ncnc(Oc3cccc(/C=C4\SC(=O)NC4=O)c3)c2C)CC1	–	–	EC50 [1]: Not Active
CCOC(=O)N1CCC(Oc2cc(Oc3ccc(/C=C4\SC(=O)NC4=O)cc3)ncn2)CC1	6.10	51.8	–
CC(C)(C)OC(=O)N1CCC(Oc2cc(Oc3ccc(/C=C4\SC(=O)NC4=O)cc3)ncn2)CC1	–	122	–
CC(C)COC(=O)N1CCC(Oc2cc(Oc3ccc(/C=C4\SC(=O)NC4=O)cc3)ncn2)CC1	6.13	51	–
Cc1c(Oc2ccc(/C=C3\SC(=O)NC3=O)cc2)ncnc1OC1CCN(C(=O)OC(C)(C)C)CC1	–	68.8	half-life [3]: 4.37 h; Tmax [4]: 2.25 h; AUC(0-inf) [5]: 8310 ng·h/mL; AUC(0-t) at 24 h [6]: 8110 ng·h/mL; k el at 24 h [7]: 4.44e-05 s⁻¹; Cmax [8]: 835 ng/mL; Activity (Mus musculus): 34.6%
Cc1c(Oc2ccc(/C=C3\SC(=O)NC3=O)cc2)ncnc1OC1CCN(C(=O)OCc2ccccc2)CC1	6.09	43.3	–
COC(=O)N1CCC(Oc2ncnc(Oc3cccc(/C=C4\SC(=O)NC4=O)c3)c2C)CC1	–	–	EC50 [1]: Not Active
COC(=O)N1CCC(Oc2ncnc(Oc3ccc(/C=C4\SC(=O)NC4=O)cc3)c2C)CC1	5.85	53.3	–
Cc1c(Oc2cccc(/C=C3\SC(=O)NC3=O)c2)ncnc1OC1CCN(C(=O)OCC(C)C)CC1	–	–	EC50 [1]: Not Active
CCOC(=O)N1CCC(Oc2cc(Oc3cccc(/C=C4\SC(=O)NC4=O)c3)ncn2)CC1	6.09	43.3	–
COC(=O)N1CCC(Oc2cc(Oc3cccc(/C=C4\SC(=O)NC4=O)c3)ncn2)CC1	5.73	–	Emax [2]: 33.7%

Further lines, with some results ahead:

pEC50 [1]	Emax ([2]; filed as agonist) [%]	SMILES	further results
6.98	138	Cc1c(Oc2cccc(/C=C3\SC(=O)NC3=O)c2)ncnc1OC1CCN(C(=O)OCc2ccccc2)CC1	–
6.90	78.3	CC(C)(C)OC(=O)N1CCC(Oc2cc(Oc3cccc(/C=C4\SC(=O)NC4=O)c3)ncn2)CC1	–
8.22	100	CC(C)c1noc(C2CCN(c3ncnc(Nc4ccc(S(C)(=O)=O)cc4F)c3[N+](=O)[O-])CC2)n1	–
7.12	70.2	Cc1c(Oc2ccc(/C=C3\SC(=O)NC3=O)cc2)ncnc1OC1CCN(C(=O)OCC(C)C)CC1	Activity (Mus musculus): 24%
6.81	98.3	O=C1NC(=O)/C(=C/c2cccc(Oc3cc(OC4CCN(C(=O)OCc5ccccc5)CC4)ncn3)c2)S1	–
6.80	141	CCOC(=O)N1CCC(Oc2ncnc(Oc3ccc(/C=C4\SC(=O)NC4=O)cc3)c2C)CC1	–
6.97	88.3	O=C1NC(=O)/C(=C/c2ccc(Oc3cc(OC4CCN(C(=O)OCc5ccccc5)CC4)ncn3)cc2)S1	–
6.14	62.4	CC(C)COC(=O)N1CCC(Oc2cc(Oc3cccc(/C=C4\SC(=O)NC4=O)c3)ncn2)CC1	–
